Activity calls are given as the source filed them. The rule behind the calls is not given here. Numbered stars: 1 amine (or outer) side, 2 acyl side, 3 side chain; on linkers, the order of the positions; unused ones are H or OH. Square brackets hold non-standard residues; d marks the D form. Peptide text beside a SMILES is read from it. X6 = O=C(CBr)N(CCCC[C@@H](N[*:1])C(=O)[*:2])C(=O)CBr; X1 = O=C(CBr)N(CCC[C@@H](N[*:1])C(=O)[*:2])C(=O)CBr; X7 = CC(=O)N(CCCC[C@@H](N[*:1])C(=O)[*:2])C(C)=O; X8 = CC(=O)N(CCC[C@@H](N[*:1])C(=O)[*:2])C(C)=O; X5 = O=C([C@@H](CCCCN(N=C=S)N=C=S)N[*:1])[*:2]; X4 = O=C([C@@H](CCCN(N=C=S)N=C=S)N[*:1])[*:2]
Legend:
Mu-type opioid receptor [1] = biological target: Mu-type opioid receptor (Cavia porcellus, UniProt P97266); assay: Displacement of beta-[3H]FNA from mu opioid receptor in guinea pig brain membrane; type: cell membranes
Mu-type opioid receptor (Cavia porcellus, UniProt P97266), sequence (P97266 whole entry): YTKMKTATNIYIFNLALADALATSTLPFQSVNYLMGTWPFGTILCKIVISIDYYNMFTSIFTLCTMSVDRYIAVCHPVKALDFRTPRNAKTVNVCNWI

[2] = biological target: Mu-type opioid receptor (Rattus norvegicus) (UniProt P33535); assay: Inhibition of [3H]naloxone binding to mu opioid receptor in rat brain membrane; type: cell membranes
Mu-type opioid receptor (Rattus norvegicus), sequence (P33535 whole entry): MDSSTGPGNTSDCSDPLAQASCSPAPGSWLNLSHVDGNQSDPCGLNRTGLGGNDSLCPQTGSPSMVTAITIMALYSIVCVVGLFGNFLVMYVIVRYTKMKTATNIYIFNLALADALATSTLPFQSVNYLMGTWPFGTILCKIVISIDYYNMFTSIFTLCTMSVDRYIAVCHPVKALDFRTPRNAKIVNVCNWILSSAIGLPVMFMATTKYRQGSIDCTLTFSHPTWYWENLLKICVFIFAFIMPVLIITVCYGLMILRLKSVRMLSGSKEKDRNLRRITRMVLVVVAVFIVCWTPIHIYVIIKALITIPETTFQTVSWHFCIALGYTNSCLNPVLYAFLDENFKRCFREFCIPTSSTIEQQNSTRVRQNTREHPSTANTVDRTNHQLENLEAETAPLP

[3] = biological target: Mu-type opioid receptor (Cavia porcellus) (UniProt P97266); assay: Ratio of compound IC50 to beta-FNA IC50 for mu opioid receptor in guinea pig brain membrane; type: cell membranes
Mu-type opioid receptor (Cavia porcellus), sequence (P97266 whole entry): as the sequence (P97266 whole entry) above

Mu-type opioid receptor [4] = biological target: T1, Mu-type opioid receptor (Homo sapiens, UniProt P35372); assay: Displacement of [3H]DAMGO from mu opioid receptor expressed in CHO cells after 90 mins by scintillation counting; type: cell-based
T1 sequence (P35372 whole entry): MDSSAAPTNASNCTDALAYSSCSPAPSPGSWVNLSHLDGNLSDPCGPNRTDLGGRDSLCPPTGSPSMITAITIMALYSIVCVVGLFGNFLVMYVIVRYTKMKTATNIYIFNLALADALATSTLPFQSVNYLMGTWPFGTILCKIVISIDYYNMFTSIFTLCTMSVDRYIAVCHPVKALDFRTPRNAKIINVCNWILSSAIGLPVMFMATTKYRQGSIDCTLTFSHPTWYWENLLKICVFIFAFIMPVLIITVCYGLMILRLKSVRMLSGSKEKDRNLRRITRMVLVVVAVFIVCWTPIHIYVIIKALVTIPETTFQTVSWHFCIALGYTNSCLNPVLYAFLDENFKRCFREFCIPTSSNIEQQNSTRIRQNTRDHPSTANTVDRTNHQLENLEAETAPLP
Summary of the method: (§1)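 Competitive radioligand binding on CHO cells stably expressing MOR or DOR. Radioligand was [3H]DAMGO for MOR and [3H]DPDPE for DOR. IC50 values were measured under standard conditions.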

[5] = biological target: Delta-type opioid receptor (Homo sapiens, UniProt P41143); assay: Displacement of [3H]DPDPE from delta opioid receptor expressed in CHO cells after 90 mins by scintillation counting; type: cell-based; summary of the method: as §1
Delta-type opioid receptor, sequence (P41143 whole entry): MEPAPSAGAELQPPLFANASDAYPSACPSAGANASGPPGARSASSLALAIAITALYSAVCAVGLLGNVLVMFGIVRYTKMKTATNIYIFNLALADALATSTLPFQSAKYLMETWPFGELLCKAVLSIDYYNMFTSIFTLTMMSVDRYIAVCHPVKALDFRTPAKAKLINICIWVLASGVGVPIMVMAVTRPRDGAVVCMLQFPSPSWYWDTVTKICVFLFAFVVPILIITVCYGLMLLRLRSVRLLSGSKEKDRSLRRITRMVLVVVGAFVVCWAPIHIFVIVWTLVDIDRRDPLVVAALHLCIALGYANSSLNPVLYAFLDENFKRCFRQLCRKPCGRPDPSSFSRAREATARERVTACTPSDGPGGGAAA

Mu-type opioid receptor [6] = biological target: T1, Mu-type opioid receptor; assay: Displacement of [3H]DAMGO from mu opioid receptor expressed in CHO cells after 90 mins by scintillation counting relative to dermorphin; type: cell-based
[7] = Selectivity ratio of IC50 for delta opioid receptor to IC50 for mu opioid receptor
Summary of the method: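 MOR selectivity was calculated as the ratio of DOR IC50 to MOR IC50. Both IC50s came from CHO-cell binding, with [3H]DPDPE as the DOR radioligand and [3H]DAMGO as the MOR radioligand. Ratios depend on the radioligand concentration used.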

Mu-type opioid receptor [8] = biological target: T1, Mu-type opioid receptor; assay: Ratio of dermorphin IC50 to compound IC50 for mu opioid receptor expressed in CHO cells; type: cell-based
Mu-type opioid receptor [9] = biological target: T1, Mu-type opioid receptor; assay: Inhibition of [3H]DAMGO binding to mu opioid receptor expressed in CHO cells after 90 mins by WRIB assay; type: cell-based
Summary of the method: (§2)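 Wash-resistant inhibition of binding in MOR-expressing CHO cell membranes. Membranes were incubated with peptide, either near its IC50 or at higher concentrations, then washed extensively to remove noncovalently bound ligand. Remaining [3H]DAMGO binding was then measured and expressed as % inhibition against untreated control. Acetylated reversible analogues were run alongside to verify that the wash was complete.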

Mu-type opioid receptor [10] = biological target: T1, Mu-type opioid receptor; details: CHO; 0.11 nM
[11] = Ratio of dermorphin selectivity for mu opioid receptor over delta opioid receptor to compound selectivity for mu opioid receptor over delta opioid receptor
Mu-type opioid receptor [12] = biological target: T1, Mu-type opioid receptor; details: CHO; 0.43 nM
Mu-type opioid receptor [13] = biological target: T1, Mu-type opioid receptor; assay: Inhibition of [3H]DAMGO binding to mu opioid receptor expressed in CHO cells at 0.4 nM after 90 mins by WRIB assay; type: cell-based; summary of the method: as §2
Mu-type opioid receptor [14] = biological target: T1, Mu-type opioid receptor; assay: Inhibition of [3H]DAMGO binding to mu opioid receptor expressed in CHO cells at 7 nM after 90 mins by WRIB assay; type: cell-based; summary of the method: as §2
[15] = biological target: Mu-type opioid receptor (Rattus norvegicus) (UniProt P33535); assay: (§3) Inhibition of [3H]DAMGO binding to mu opioid receptor in rat brain membrane; type: cell membranes
Mu-type opioid receptor [16] = biological target: Mu-type opioid receptor (Rattus norvegicus, UniProt P33535); assay: as §3; type: cell membranes
Mu-type opioid receptor (Rattus norvegicus, UniProt P33535), sequence (P33535 whole entry): as the sequence (P33535 whole entry) above

COC(=O)/C=C/C(=O)N[C@@H]1CC[C@@]2(O)[C@H]3Cc4ccc(O)c5c4[C@@]2(CCN3CC2CC2)[C@H]1O5
IC50 (Mu-type opioid receptor [1]): 2.2 nM

C[C@@H](NC(=O)[C@@H](N)Cc1ccc(O)cc1)C(=O)NCC(=O)N(C)c1ccccc1
inhibition [2]: Dose-dependent effect

N[C@@H](Cc1ccc(O)cc1)C(=O)N[C@H](CCCN(C(=O)CBr)C(=O)CBr)C(=O)N[C@@H](Cc1ccccc1)C(=O)NCC(=O)N[C@@H](Cc1ccc(O)cc1)C(=O)N1CCC[C@H]1C(=O)N[C@@H](CO)C(=O)O (H-Y[X1]FGYPS-OH)
Ratio IC50 [3]: 3 | IC50 (Mu-type opioid receptor [4]): 0.11 nM | IC50 [5]: 342 nM | Activity (Mu-type opioid receptor [6]): 6.54 | Ratio IC50 [7]: 3110 | Ratio IC50 (Mu-type opioid receptor [8]): 7 | inhibition (Mu-type opioid receptor [9]): Dose-dependent effect | inhibition (Mu-type opioid receptor [10]): inactive

N[C@@H](Cc1ccc(O)cc1)C(=O)N[C@H](CCCN(N=C=S)N=C=S)C(=O)N[C@@H](Cc1ccccc1)C(=O)NCC(=O)N[C@@H](Cc1ccc(O)cc1)C(=O)N1CCC[C@H]1C(=O)N[C@@H](CO)C(=O)O (H-Y[X4]FGYPS-OH)
Ratio IC50 [3]: 3 | IC50 (Mu-type opioid receptor [4]): 0.81 nM | IC50 [5]: 23.8 nM | Activity (Mu-type opioid receptor [6]): 0.89 | Ratio IC50 [7]: 29 | Ratio [11]: 9 | inhibition (Mu-type opioid receptor [12]): 40%

N[C@@H](Cc1ccc(O)cc1)C(=O)N[C@H](CCCCN(N=C=S)N=C=S)C(=O)N[C@@H](Cc1ccccc1)C(=O)NCC(=O)N[C@@H](Cc1ccc(O)cc1)C(=O)N1CCC[C@H]1C(=O)N[C@@H](CO)C(=O)O (H-Y[X5]FGYPS-OH)
IC50 (Mu-type opioid receptor [4]): 0.38 nM | IC50 [5]: 97.1 nM | Activity (Mu-type opioid receptor [6]): 1.89 | Ratio IC50 [7]: 255 | Ratio IC50 (Mu-type opioid receptor [8]): 2 | inhibition (Mu-type opioid receptor [9]): Dose-dependent effect | inhibition (Mu-type opioid receptor [13]): 31%

N[C@@H](Cc1ccc(O)cc1)C(=O)N[C@H](CCCCN(C(=O)CBr)C(=O)CBr)C(=O)N[C@@H](Cc1ccccc1)C(=O)NCC(=O)N[C@@H](Cc1ccc(O)cc1)C(=O)N1CCC[C@H]1C(=O)N[C@@H](CO)C(=O)O (H-Y[X6]FGYPS-OH)
Ratio IC50 [3]: 3 | IC50 (Mu-type opioid receptor [4]): 5.23 nM | IC50 [5]: 382 nM | Activity (Mu-type opioid receptor [6]): 0.14 | Ratio IC50 [7]: 73 | Ratio [11]: 4 | inhibition (Mu-type opioid receptor [14]): 32%

CC(=O)N(CCCC[C@@H](NC(=O)[C@@H](N)Cc1ccc(O)cc1)C(=O)N[C@@H](Cc1ccccc1)C(=O)NCC(=O)N[C@@H](Cc1ccc(O)cc1)C(=O)N1CCC[C@H]1C(=O)N[C@@H](CO)C(=O)O)C(C)=O (H-Y[X7]FGYPS-OH)
IC50 (Mu-type opioid receptor [4]): 29.8 nM | IC50 [5]: 436 nM | Activity (Mu-type opioid receptor [6]): 0.02 | Ratio IC50 [7]: 15

CC(=O)N(CCC[C@@H](NC(=O)[C@@H](N)Cc1ccc(O)cc1)C(=O)N[C@@H](Cc1ccccc1)C(=O)NCC(=O)N[C@@H](Cc1ccc(O)cc1)C(=O)N1CCC[C@H]1C(=O)N[C@@H](CO)C(=O)O)C(C)=O (H-Y[X8]FGYPS-OH)
IC50 (Mu-type opioid receptor [4]): 4.25 nM | IC50 [5]: 272 nM | Activity (Mu-type opioid receptor [6]): 0.17 | Ratio IC50 [7]: 64

CC(C)C[C@@H](CSSc1ncccc1[N+](=O)[O-])NC(=O)[C@H](Cc1ccccc1)NC(=O)CNC(=O)C(C)NC(=O)[C@@H](N)Cc1ccc(O)cc1 (stereo in doubt)
inhibition [15]: Dose-dependent effect | IC50 (Mu-type opioid receptor [16]): 19 nM

— ChEMBL document CHEMBL1154775, “Discovery of dermorphin-based affinity labels with subnanomolar affinity for mu opioid receptors” (J Med Chem, 2009)
